Reference: ChEMBL document CHEMBL1134645, “Discovery of small-molecule inhibitors of Bcl-2 through structure-based computer screening” (J Med Chem, 2001)

How the values were obtained:
[1] = target: T1, Apoptosis regulator Bcl-2 (Homo sapiens, UniProt P10415); test: In vitro inhibition of Bak-Bh3 peptide binding to the Bcl-2 using human myeloid leukemia cell line HL-60; Inactive
[2] = target: T1, Apoptosis regulator Bcl-2; test: In vitro inhibitory activity against Bak-Bh3 peptide binding to the Bcl-2
Outline: (§1)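 FP competition assay with recombinant GST-fused Bcl-2 (46 kDa), final 270 nM, and a fluorescein-labelled 16-mer Bak BH3 peptide tracer, final 290 nM, in 1X PBS. Compound added with final DMSO below 1%, incubated 10 min at room temperature, and polarization read at ex 485/em 535 nm. Screening was at 100 μM. IC50 came from 6–7-point serial dilutions from 100 μM, in triplicate.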

[3] = target: T1, Apoptosis regulator Bcl-2; test: Inhibitory activity against Bcl-2; outline: as §1
[4] = target: T1, Apoptosis regulator Bcl-2; test: In vitro inhibitory activity against Bak-Bh3 peptide binding to the Bcl-2 using human myeloid leukemia cell line HL-60
Outline: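 Fluorescence polarization competition with 46 kDa recombinant GST-fused Bcl-2 (270 nM final) and 16-mer fluorescein-labelled Bak BH3 tracer (290 nM final) in PBS, preincubated 20 min at room temperature. Compound added (DMSO <1%), read after 10 min at room temperature, ex 485/em 535 nm. IC50 from 6–7 point serial dilutions in triplicate starting at 100 μM.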

[5] = target: T1, Apoptosis regulator Bcl-2; test: Inhibitory activity against Bcl-2 using bromide assay
Outline: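 HL-60 cells in RPMI 1640 with 10% FBS at 37 °C and 5% CO2 were plated at 2000–4000 cells/well, with various compound concentrations added at the start. After 4 days, MTT was added for 4 h at 37 °C. Formazan was solubilized in 2-propanol and absorbance read. IC50 is for inhibition of cell growth.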

T1 sequence (P10415 whole entry): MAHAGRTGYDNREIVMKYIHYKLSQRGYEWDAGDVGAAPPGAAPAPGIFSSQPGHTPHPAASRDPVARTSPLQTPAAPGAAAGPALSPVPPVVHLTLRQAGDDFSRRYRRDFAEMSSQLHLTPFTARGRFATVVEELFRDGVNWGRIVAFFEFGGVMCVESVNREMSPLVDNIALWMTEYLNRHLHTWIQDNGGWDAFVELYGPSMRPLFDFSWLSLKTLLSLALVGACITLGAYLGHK

Question: How did the IC50 [1] turn out when `C[n+]1cc2c3cc4c(cc3ccc2c2ccc3c(c21)OCO3)OCO4` was run?
Answer: Not Active

Question: Which IC50 [2] does the source give for `O=C1c2cc(Br)ccc2-c2ccc3c4ccc5c6c(ccc(c7ccc1c2c73)c64)C(=O)c1cc(Br)ccc1-5` here?
Answer: 7.7 µM

Question: For `CN1COc2ccc3ccc4c(c3c2C1)CN(C)CO4`, which IC50 [1] is on record?
Answer: Not Active

Question: Which IC50 [1] does the source give for `Cc1cc2c(cc1C)[n+]([O-])c(-c1nc3ccccc3s1)c(N)[n+]2[O-]` here?
Answer: Not Active

Question: How did the IC50 [1] turn out when `O=C1c2ccccc2-c2cc(O)c3c4c(O)cc5c6c(ccc(c7ccc1c2c73)c64)C(=O)c1ccccc1-5` was run?
Answer: Not Active

Question: For `CCOC(=O)C(C#N)C1c2cc(Br)ccc2OC(N)C1C(=O)OCC` (stereo not drawn), which IC50 [3] is on record?
Answer: 9 µM

Question: For `c1cc[n+]2c(c1)-c1cccc[n+]1CCC2`, which IC50 [1] is on record?
Answer: Not Active

Question: For `CN(C)CCNCCCNc1c2ccccc2nc2cccc([N+](=O)[O-])c12`, which IC50 [1] is on record?
Answer: Not Active

Question: For `O=C(CSc1nc2ccccc2s1)c1sc2sc3ccccc3[n+]2c1O`, which IC50 [1] is on record?
Answer: Not Active

Question: How did the IC50 [1] turn out when `O=C1c2cc([N+](=O)[O-])ccc2-c2ccc3c4ccc5c6c(ccc(c7ccc1c2c73)c64)C(=O)c1cc([N+](=O)[O-])ccc1-5` was run?
Answer: Not Active

Question: `c1cc[n+]2cc3ccc4c[n+]5ccccc5cc4c3cc2c1` was tested. Which IC50 [1] did it give?
Answer: Not Active

Question: Which IC50 [1] does the source give for `O=c1c2ccccc2c2nc3ccc4c(=O)c5ccccc5c5nc6ccc1c2c6c3c45` here?
Answer: Not Active

Question: Which IC50 [1] does the source give for `CN1C(=O)c2ccc3c4ccc5c(=O)n6c7ccccc7nc6c6ccc(c7ccc(c2c37)C1=O)c4c56` here?
Answer: Not Active

Question: With `Cc1cc(-c2ccccc2)[nH]c2nc3ccccc3[n+]1-2` as the molecule, how does the IC50 [1] read?
Answer: Not Active

Question: `COc1cc2ccc3c4cc5c(cc4c[n+](C)c3c2cc1OC)OCO5` was tested. Which IC50 [1] did it give?
Answer: Not Active

Question: How did the IC50 [1] turn out when `Cn1c(=O)c2nc(-[n+]3ccc(-c4ccccc4)cc3)[nH]c2n(C)c1=O` was run?
Answer: Not Active

Question: With `COc1cc2ccc3c[n+]4ccccc4cc3c2cc1OC` as the molecule, how does the IC50 [1] read?
Answer: Not Active

Question: How did the IC50 [4] turn out when `COc1ccc2c(c1)C(=O)C1C=C([N+]#N)C=CC1N2` (stereo not drawn) was run?
Answer: 10.4 µM

Question: `Cc1cc(Cl)cc(C(=O)Nc2cc(S(=O)(=O)c3ccc(Cl)cc3)ccc2Cl)c1O` was tested. Which IC50 [3] did it give?
Answer: 3.3 µM

Question: For `Nc1nc(N)c2c(n1)[n+]([O-])c1ccccc1[n+]2[O-]`, which IC50 [1] is on record?
Answer: Not Active

Question: With `CC(C)C(C(=O)O)N1C(=O)/C(=C/c2ccc(Br)cc2)SC1=S` (stereo not drawn) as the molecule, how does the Ki [3] read?
Answer: 2.4 µM

Question: Which IC50 [1] does the source give for `COc1ccc2c(c1)c[n+](C)c1c3cc(OC)c(OC)cc3ccc21` here?
Answer: Not Active

Question: For `[O-][n+]1c2c([n+]([O-])c3c4ccccc4ccc31)-c1cccc3cccc-2c13`, which IC50 [1] is on record?
Answer: Not Active

Question: With `O=C1c2ccccc2C(=O)c2c1ccc1nc3c(ccc4c(O)c5ccccc5c(O)c43)nc21` as the molecule, how does the IC50 [1] read?
Answer: Not Active

Question: How did the IC50 [1] turn out when `O=C1c2ccc[n+]3c2-c2c1ccc[n+]2CC3` was run?
Answer: Not Active

Question: `O=c1c2ccc(S(=O)(=O)c3ccc4c(=O)n5c6ccccc6nc5c5cccc3c45)c3cccc(c32)c2nc3ccccc3n12` was tested. Which IC50 [4] did it give?
Answer: 14 µM

Question: For `Brc1cccc[n+]1-c1ccc2cc(-[n+]3ccccc3Br)ccc2c1`, which IC50 [4] is on record?
Answer: 11.7 µM

Question: `O=C1NC(=O)c2ccc3c4ccc5c6c(ccc(c7ccc1c2c73)c64)C(=O)N(c1ccccc1)C5=O` was tested. Which IC50 [1] did it give?
Answer: Not Active

Question: How did the IC50 [1] turn out when `O=C(CSc1ccccn1)c1sc2cccc[n+]2c1O` was run?
Answer: Not Active

Question: With `OC1C[n+]2cc3ccccn3c2-c2cccc[n+]21` (stereo not drawn) as the molecule, how does the IC50 [1] read?
Answer: Not Active

Question: How did the IC50 [1] turn out when `CS1(C)=NC(=O)C2=C(N=1)c1ccccc1S2(=O)=O` was run?
Answer: Not Active

Question: `NCC(=O)c1ccc2cc(Br)c3ccccc3c2c1` was tested. Which IC50 [1] did it give?
Answer: Not Active

Question: Which results are given for `COc1ccc2c(c1)CCc1cc(OC)ccc1/[N+]([O-])=[N+]\2[O-]`?
Answer: IC50 [5]: 4 µM; IC50 [4]: 10.4 µM

Question: `O=C1c2ccccc2-c2ccc3c4ccc5c6c(ccc(c7ccc1c2c73)c64)C(=O)c1ccccc1-5` was tested. Which IC50 [1] did it give?
Answer: Not Active

Question: Which IC50 [4] does the source give for `N=C(N)c1ccc(/N=N/c2c(O)ccc3c2[nH]c2ccccc23)cc1` here?
Answer: 5.8 µM

Question: How did the IC50 [1] turn out when `COc1cc2cc[n+]3c4ccc([N+](=O)[O-])cc4ccc3c2cc1OC.[Cl-]` was run?
Answer: Not Active

Question: `CCCC[C@H]1C(=O)O[C@H](C)[C@H](NC(=O)c2cccc(NC=O)c2O)C(=O)O[C@@H](C)[C@@H]1OC(=O)CC(C)C` [ANTIMYCIN A3] was tested. Which IC50 [3] did it give?
Answer: 2 µM
